# Reference: ChEMBL document CHEMBL1141315, “Structures and radical-scavenging activities of phenolic constituents from the bark of Picea jezoensis var. jezoensis” (J Nat Prod, 2007)
# Key:
# [1] = tested on: Radical scavenging activity; experiment: Antioxidant activity assessed as DPPH radical scavenging activity; assay type: functional
# Summary of the method: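 Test sample in EtOH mixed with 0.1 M HOAc–NaOAc buffer (pH 5.5) and DPPH in EtOH (800 µM stock). Reacted 30 min at room temperature in microplate wells; absorbance read at 517 nm. Value reported as SC50 (50% scavenging concentration).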
# [2] = Antioxidant activity assessed as superoxide anion radical scavenging activity; assay type: functional
# Summary of the method: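 Superoxide generated by xanthine–xanthine oxidase in 0.05 M Na2CO3 (pH 10.2) with xanthine, EDTA, BSA and nitroblue tetrazolium (stocks 3 mM, 3 mM, 1.5 mg/mL, 0.75 mM); reaction started with xanthine oxidase (0.1 mg/mL stock). Incubated 20 min at 25 °C, stopped with CuCl2, absorbance at 560 nm; IC50 reported.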
smiles,measurement,setting,value
COc1cc([C@@H]2Oc3c(OC)cc(CCCO)cc3[C@H]2CO)ccc1O [DIHYDRODEHYDRODICONIFERYL ALCOHOL],SC50,[1],69.1 µM
same,IC50,[2],344 µM
Oc1cc(O)cc([C@@H]2c3c(cc(O)c4c3O[C@H](c3ccc(O)c(O)c3)[C@@H](O)C4)O[C@H]2c2ccc(O)c(O)c2)c1 [JEZONOCINOL A],SC50,[1],9.92 µM
same,IC50,[2],2.03 µM
O=C1c2c(O)cc(O)cc2O[C@H](c2ccc(O)c(O)c2)[C@H]1O [(+)-TAXIFOLIN],SC50,[1],10.4 µM
same,IC50,[2],1.41 µM
Oc1cc(O)cc([C@H]2c3c(cc(O)c4c3O[C@H](c3ccc(O)c(O)c3)[C@@H](O)C4)O[C@@H]2c2ccc(O)c(O)c2)c1 [JEZONOCINOL B],SC50,[1],11.8 µM
same,IC50,[2],1.8 µM
O=C1C=C2O[C@H](c3ccc(O)c(O)c3)[C@@H](O)[C@@H]3c4c(O)cc(O)cc4[C@H](C23)[C@H](c2ccc(O)c(O)c2)C1 (stereo partly specified),SC50,[1],3.83 µM
O=Cc1ccc(O)c(O)c1 [PROTOCATECHUALDEHYDE],SC50,[1],12.2 µM
same,IC50,[2],25.3 µM
O=C(O)c1ccc(O)c(O)c1 [PROTOCATECHUIC ACID],SC50,[1],17.3 µM
same,IC50,[2],3.31 µM
O=C(O)/C=C/c1ccc(O)cc1 [COUMARIC ACID],SC50,[1],117 µM
same,IC50,[2],104 µM
COc1cc([C@H]2c3cc(O)c(OC)cc3C[C@@H](CO)[C@@H]2CO)ccc1O [ISOLARICIRESINOL],SC50,[1],13.7 µM
same,IC50,[2],70.7 µM
Oc1cc(O)c2c(c1)O[C@H](c1ccc(O)c(O)c1)[C@@H](O)C2 [CIANIDANOL],SC50,[1],11.4 µM
same,IC50,[2],2.31 µM
O=C(O)c1cc(O)c(O)c(O)c1 [GALLIC ACID],SC50,[1],8.08 µM
same,IC50,[2],0.53 µM
